Source: ChEMBL document CHEMBL1212721, “Mechanistic and structural insights into the proteolytic activation of Vibrio cholerae MARTX toxin” (Nat Chem Biol, 2009)
Activity calls are given as the source filed them. The rule behind the calls is not given here.

Legend:
Vibrio cholerae [1] = test: Inhibition of Vibrio cholerae recombinant MARTX toxin (3391-3650) cysteine protease domain autoprocessing assessed as reduction of GTPgamma-S-induced activation of protease activity at 100 uM after 15 mins by Coomassie staining based SDS-PAGE method
How it was run: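 His6-tagged CPD (aa 3391–3650, 1 µM) in 60 mM NaCl, 20 mM Tris pH 7.5, 250 mM sucrose was preincubated with 100 µM inhibitor (30 min at room temperature per Methods; 15 min per legend). GTPγS was then added to 200 µM final to trigger autoprocessing, 2 h at 37°C. Read-out was 15% SDS-PAGE with Coomassie staining. Screen run in triplicate; hits confirmed in a secondary screen.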

Vibrio cholerae [2] = test: Inhibition of Vibrio cholerae recombinant MARTX toxin (3391-3650) cysteine protease domain autoprocessing assessed as concentration of InsP6 required to activate half maximal cleavage of the enzyme at 10 uM by Coomassie staining based SDS-PAGE method
How it was run: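 N-terminally His6-tagged CPD (aa 3391–3650, 1 µM) in 60 mM NaCl, 20 mM Tris pH 7.5, 250 mM sucrose was pretreated with 10 µM inhibitor for 30 min at room temperature. InsP6 was added across a concentration range, followed by 1 h at 37°C. Samples were run on SDS-PAGE with Coomassie staining and densitometry. Cleaved/total fraction was plotted against InsP6 and fitted with a Michaelis-Menten function to give AC50(I). Triplicates.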

Vibrio cholerae [3] = test: Inhibition of MARTX toxin cysteine protease domain autoprocessing at Leu3441 residue in wild type Vibrio cholerae at 100 uM by Western blot
How it was run: (§1)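 Culture supernatants were TCA-precipitated and resolved by SDS-PAGE. Western blot with a polyclonal anti-CPD antibody read out MARTX_Vc processing, seen as accumulation of unprocessed toxin (~460 kDa) compared with untreated wild-type supernatants.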

Vibrio cholerae [4] = test: Inhibition of MARTX toxin cysteine protease domain autoprocessing at Leu3099 residue in wild type Vibrio cholerae at >50 uM by Western blot; how it was run: as §1
HFF [5] = test: Inhibition of MARTX toxin cysteine protease domain autoprocessing in Vibrio cholerae assessed as assessed as reduction in actin cross linking in HFF cells exposed to Vibrio cholerae supernatants pretreated at 50 uM for 15 mins by Western blot; format: cell-based
Vibrio cholerae [6] = test: Inhibition of MARTX toxin cysteine protease domain autoprocessing in wild type Vibrio cholerae by Western blot; how it was run: as §1
HFF [7] = test: Inhibition of Vibrio cholerae MARTX toxin cysteine protease domain autoprocessing assessed as assessed as reduction in actin cross linking in HFF cells at 50 uM pretreated for 15 before Vibrio cholerae supernatants addition by Western blot; format: cell-based

Structure (SMILES)	inhibition (Vibrio cholerae [1])	Activity (Vibrio cholerae [2])	inhibition (Vibrio cholerae [3])	inhibition (Vibrio cholerae [4])	inhibition (HFF [5])	inhibition (Vibrio cholerae [6])	inhibition (HFF [7])
CCOC(=O)[C@H]1O[C@@H]1C(=O)N(CC(C)C)NC(=O)[C@H](CC(C)C)NC(=O)[C@H](CC(C)C)NC(=O)OCc1ccccc1 (stereo in doubt; 9)	Active	74 nM	–	–	–	–	–
CCOC(=O)[C@H]1O[C@@H]1C(=O)N(CC(C)C)NC(=O)[C@H](CC(C)C)NC(=O)[C@H](CC(C)C)NC(=O)OCc1ccccc1 (stereo in doubt; 7)	Active	457 nM	inactive	Active	Active	Dose-dependent effect	Active
CCOC(=O)[C@H]1O[C@@H]1C(=O)N(CC(C)C)NC(=O)[C@H](CC(C)C)NC(C)=O	Active	21 nM	–	–	–	–	–
Cc1cccc(C)c1C(=O)OCC(=O)[C@H](CC(C)C)NC(=O)[C@H](C)NC(=O)[C@H](CCC(=O)O)NC(=O)OCc1ccccc1	Active	529 nM	inactive	Active	Active	Dose-dependent effect	inactive
CCOC(=O)[C@@H]1O[C@H]1C(=O)N(CC(C)C)NC(=O)[C@H](CC(C)C)NC(=O)[C@H](CC(C)C)NC(=O)OCc1ccccc1	Active	5.2 nM	–	–	–	–	–
Cc1cccc(C)c1C(=O)OCC(=O)[C@H](CC(C)C)NC(=O)[C@H](C)NC(=O)OCc1ccccc1	Active	187 nM	–	–	–	–	–
CC(C)C[C@H](NC(=O)OCc1ccccc1)C(=O)N[C@@H](CC(C)C)C(=O)NN(CC(C)C)C(=O)[C@H]1O[C@@H]1C(=O)O	Active	158 nM	–	–	–	–	–
CCOC(=O)[C@@H]1O[C@H]1C(=O)N(CC(C)C)NC(=O)OCc1ccccc1 (relative stereo)	Active	1.1 nM	–	–	–	–	–
Cc1cccc(C)c1C(=O)OCC(=O)[C@H](CC(C)C)NC(=O)[C@H](C)NC(=O)[C@H](CCC(=O)O)NC(=O)[C@H](CCCCN)NC(=O)OCc1ccccc1	Active	290 nM	–	–	–	–	–
CCOC(=O)[C@H]1O[C@@H]1C(=O)N(CC(C)C)NC(=O)[C@H](CC(C)C)NC(=O)OCc1ccccc1	Active	11 nM	–	–	–	–	–
